Measurements collected from several papers.
Each line is one published result; the experiments were not run side by side.
Target: G protein-coupled receptor kinase 4 (GRK4, Homo sapiens, UniProt P32298)

`CC(C)(C)c1nc2c(s1)c1nc(N)ncc1c1ccc(NS(=O)(=O)c3c(F)cccc3F)c(F)c12` has a remaining activity of 70% (enzyme activity, inhibitor, radiometric; 1 µM).
`O=C1Nc2ccc(Cl)cc2C1=Cc1cc(Cl)c(O)c(Cl)c1` gave a remaining signal of 108% (cell-free assay; 0.5 µM).
`CN(C)CC#Cc1ccc(OCCCc2sc(N3CCc4cccc(C(=O)Nc5nc6ccccc6s5)c4C3)nc2C(=O)O)c(F)c1` has a remaining binding of 100% (cell-free assay, competition with immobilised ligand; 1 µM).
With `COc1cc2c(N3CCN(C(=O)Nc4ccc(OC(C)C)cc4)CC3)ncnc2cc1OCCCN1CCCCC1` the remaining signal was 106% (cell-free assay; 0.5 µM).
The remaining activity of `Cc1ccc(C(=O)Nc2ccc(CN3CCN(C)CC3)c(C(F)(F)F)c2)cc1C#Cc1cnc2cccnn12` is reported as 96% (enzyme activity, inhibitor; 23.5 nM).
With `O=C(N[C@H]1CCCCC/C=C\C2C[C@@]2(C(=O)O)NC(=O)[C@@H]2C[C@@H](Oc3ccncc3)CN2C1=O)OC1CCCC1` (some centres unmarked) the remaining binding was 80% (binding, competition with immobilised ligand; 1 µM).
`CN(C)C1CCN(CC#Cc2nn(C3CCCC3)c3nc(NCc4ccccc4)ncc23)C1` (centres unmarked) has an inhibition of -6% (enzyme activity, inhibitor, FRET; 10 µM).
With `Cc1sc(C(=O)NC2COC2)cc1-n1cc(NC(=O)Nc2c(F)cccc2Cl)cn1` the remaining activity was 113% (enzyme activity, inhibitor; 10 µM).
For `O=C(Nc1ccc(Oc2ccc(F)cc2)cc1)N1CCc2ncccc2[C@H]1c1ccc(F)cc1`, the remaining binding was 93% (cell-free assay, competition with immobilised ligand; 1 µM).
For `CC(C)(O)[C@H]1CC[C@H](Nc2ccc3ncc(-c4cccc(C(F)(F)F)c4)n3n2)CC1`, the remaining activity was 96.5% (enzyme activity, inhibitor; 1 µM).
`CC(=O)N1CCC(c2ccc(C(=O)NC(=N)N)cc2C(F)(F)F)CC1` has a remaining binding of 100% (cell-free assay, competition with immobilised ligand; 1 µM).
`O=C(Nc1cnn(-c2csc(C(=O)NC3COC3)c2)c1)Nc1ccccc1Cl` has a remaining activity of 97% (enzyme activity, inhibitor; 5 µM).
For `CCN(CC)CCNC(=O)c1c(C)[nH]c(/C=C2\C(=O)Nc3ccc(F)cc32)c1C`, the remaining signal was 75.8% (cell-free assay; 0.5 µM).
`COc1cc2ncnc(Nc3ccc(Oc4ccccc4)cc3C)c2cc1OC` gave an inhibition of -2% (enzyme activity, inhibitor; 1 µM).
